In ChEMBL document CHEMBL1938385, “Identification of Trypanosoma brucei leucyl-tRNA synthetase inhibitors by pharmacophore- and docking-based virtual screening and synthesis” (Bioorg Med Chem, 2012):

Columns and labels:
[1] = Inhibition of Trypanosoma brucei LeuRS preincubated for 20 mins prior to reaction initiation by aminoacylation assay
How it was run: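 Enzyme, compound, tRNA and 0.003 mCi/mL [¹⁴C]-leucine were incubated 20 min at 37 °C, then 4 mM ATP was added to start the reaction. Precipitated [¹⁴C]-Leu-tRNA^Leu on dried filter paper was measured by scintillation counting.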

[2] = Inhibition of Staphylococcus aureus LeuRS
[3] = Inhibition of human LeuRS
[4] = Inhibition of Escherichia coli LeuRS

Compound | IC50 [1] [µM] | other results
COc1ccc(C(=O)C2=C(O)C(=O)N(CCc3c[nH]c4ccccc34)C2c2ccc(C(C)C)cc2)cc1 (stereo unspecified) | 90.5 | 
COc1ccc(C(=O)C2=C(O)C(=O)N(CCc3c[nH]c4ccccc34)C2c2cccc(F)c2)cc1 (stereo unspecified) | 170 | 
COc1ccc(C(=O)C2=C(O)C(=O)N(CCc3c[nH]c4ccccc34)C2c2ccccc2F)cc1 (stereo unspecified) | 269 | 
COc1ccc(C(=O)C2=C(O)C(=O)N(CCc3c[nH]c4ccccc34)C2c2ccc(F)cc2)cc1 (stereo unspecified) | 64.7 | 
COc1ccc(C(=O)C2=C(O)C(=O)N(CCc3c[nH]c4ccccc34)C2c2ccccc2Cl)cc1 (stereo unspecified) | 125 | 
COc1ccc(C(=O)C2=C(O)C(=O)N(CCc3c[nH]c4ccccc34)C2c2ccc(Cl)cc2)cc1 (stereo unspecified) | 86.9 | 
COc1ccc(C(=O)C2=C(O)C(=O)N(CCc3c[nH]c4ccccc34)C2c2ccccc2)cc1 (stereo unspecified) | 260 | 
COc1ccc(C(=O)C2=C(O)C(=O)N(CCc3c[nH]c4ccccc34)C2c2ccc(C)cc2)cc1 (stereo unspecified) | 117 | 
CCc1ccc(C2C(C(=O)c3ccc(OC)cc3)=C(O)C(=O)N2CCc2c[nH]c3ccccc23)cc1 (stereo unspecified) | 71.4 | 
COc1ccc(C(=O)C2=C(O)C(=O)N(CCc3c[nH]c4ccccc34)C2c2ccc(OC)cc2)cc1 (stereo unspecified) | 334 | 
COc1ccc(C(=O)C2=C(O)C(=O)N(CCc3c[nH]c4ccccc34)C2c2ccccc2OC)cc1 (stereo unspecified) | 190 | 
COc1ccccc1C1C(C(=O)c2ccc(Cl)cc2)=C(O)C(=O)N1CCc1c[nH]c2ccccc12 (stereo unspecified) | 107 | 
O=C(C1=C(O)C(=O)N(CCc2c[nH]c3ccccc23)C1c1cccc(O)c1)c1ccc(Cl)cc1 (stereo unspecified) | 588 | 
O=C(C1=C(O)C(=O)N(CCc2c[nH]c3ccccc23)C1c1ccc(Cl)cc1)c1ccc(F)cc1 (stereo unspecified) | > 1000 | 
O=C(C1=C(O)C(=O)N(CCc2c[nH]c3ccccc23)C1c1ccccc1)c1ccc(F)cc1 (stereo unspecified) | > 1000 | 
O=C(C1=C(O)C(=O)N(CCc2c[nH]c3ccccc23)C1c1cccc(F)c1)c1ccccc1 (stereo unspecified) | > 1000 | 
CCc1ccc(C2C(C(=O)c3ccc(OC)cc3)=C(O)C(=O)N2CCCNC(=O)OC(C)(C)C)cc1 (stereo unspecified) | 269 | 
CCc1ccc(C2C(C(=O)c3ccc(OC)cc3)=C(O)C(=O)N2c2ccc(CNC(=O)OC(C)(C)C)cc2)cc1 (stereo unspecified) | 102 | 
CCc1ccc(C2C(C(=O)c3ccc(OC)cc3)=C(O)C(=O)N2CCCNC(=O)CC(C)C)cc1 (stereo unspecified) | > 1000 | 
CCc1ccc(C2C(C(=O)c3ccc(OC)cc3)=C(O)C(=O)N2Cc2ccc3c(c2)OCO3)cc1 (stereo unspecified) | 174 | 
CCc1ccc(C2C(C(=O)c3ccc(OC)cc3)=C(O)C(=O)N2Cc2ccc(C(=O)O)cc2)cc1 (stereo unspecified) | 656 | 

Compound | IC50 [1] [µM] | other results
CCc1ccc(C2C(C(=O)c3ccc(OC)cc3)=C(O)C(=O)N2CCCn2ccnc2)cc1 (stereo unspecified) | 716 | 
CCc1ccc(C2C(C(=O)c3ccc(OC)cc3)=C(O)C(=O)N2CCCN)cc1 (stereo unspecified) | > 1000 | 
CCc1ccc(C2C(C(=O)c3ccc(OC)cc3)=C(O)C(=O)N2c2ccc(CN)cc2)cc1 (stereo unspecified) | > 1000 | 
COc1ccc(C(=O)C2=C(O)C(=O)N(CCc3c[nH]c4ccccc34)C2c2ccc(C(F)(F)F)cc2)cc1 (stereo unspecified) | 68.1 | 
COc1ccc(C(=O)C2=C(O)C(=O)N(CCc3c[nH]c4ccccc34)C2c2ccc(C(C)(C)C)cc2)cc1 (stereo unspecified) | 94.5 | 
CCCCc1ccc(C2C(C(=O)c3ccc(OC)cc3)=C(O)C(=O)N2CCc2c[nH]c3ccccc23)cc1 (stereo unspecified) | 43.9 | 
COc1ccc(C(=O)C2=C(O)C(=O)N(CCc3c[nH]c4ccccc34)C2c2ccc(CC(C)C)cc2)cc1 (stereo unspecified) | 31.9 | 
COc1ccc(C(=O)C2=C(O)C(=O)N(CCc3c[nH]c4ccccc34)C2c2ccc(-c3ccccc3)cc2)cc1 (stereo unspecified) | 43.1 | 
COc1ccc(C(=O)C2=C(O)C(=O)N(CCc3c[nH]c4ccccc34)C2c2ccc3ccccc3c2)cc1 (stereo unspecified) | 85.5 | 
COc1ccc(C(=O)C2=C(O)C(=O)N(CCc3c[nH]c4ccccc34)C2c2ccc(F)cc2Br)cc1 (stereo unspecified) | 110 | 
CCCCCC1C(C(=O)c2ccc(OC)cc2)=C(O)C(=O)N1CCc1c[nH]c2ccccc12 (stereo unspecified) | 111 | 
CC(C)Cc1ccc(C2C(C(=O)c3ccc(Cl)cc3)=C(O)C(=O)N2CCc2c[nH]c3ccccc23)cc1 (stereo unspecified) | 41 | 
CC(C)Cc1ccc(C2C(C(=O)c3ccc(F)cc3F)=C(O)C(=O)N2CCc2c[nH]c3ccccc23)cc1 (stereo unspecified) | 175 | 
CCc1ccc(C2C(C(=O)c3cccc4ccccc34)=C(O)C(=O)N2CCc2c[nH]c3ccccc23)cc1 (stereo unspecified) | 80 | 
CC[C@H](C)[C@H](N)C(=O)NS(=O)(=O)OC[C@H]1O[C@@H](c2nc(-c3ccccc3)ns2)[C@H](O)[C@@H]1O |  | IC50 [2]: > 20 µM; IC50 [3]: 200 µM; IC50 [4]: 1 µM
CC(C)C[C@H](N)C(=O)NS(=O)(=O)OC[C@H]1O[C@@H](c2nc(-c3ccc(Oc4ccccc4)cc3)ns2)[C@H](O)[C@@H]1O |  | IC50 [2]: 0.054 µM; IC50 [3]: 0.6 µM; IC50 [4]: 0.0016 µM
CC(C)C[C@H](N)C(=O)NS(=O)(=O)OC[C@H]1O[C@@H](c2nc(CCc3cccc(Oc4ccccc4)c3)ns2)[C@H](O)[C@@H]1O |  | IC50 [2]: 0.1 µM; IC50 [3]: 1.15 µM; IC50 [4]: 0.006 µM
CC(C)C[C@H](N)C(=O)NS(=O)(=O)OC[C@H]1O[C@@H](c2nc(CCc3ccccc3)ns2)[C@H](O)[C@@H]1O |  | IC50 [2]: 0.09 µM; IC50 [3]: 0.73 µM; IC50 [4]: < 0.002 µM
CC[C@H](C)[C@H](N)C(=O)NS(=O)(=O)OCc1oc(-c2nc(-c3ccccc3)cs2)c(O)c1O |  | IC50 [3]: 0.6 µM; IC50 [4]: 0.0016 µM
CC[C@H](C)[C@H](N)C(=O)NS(=O)(=O)CC(=O)O[C@H]1CC[C@H]2C(C(N)=O)=CN(C)C[C@@H]12 |  | IC50 [2]: 0.42 µM
CC[C@H](C)[C@H](N)C(=O)NS(=O)(=O)CC(=O)N[C@]1(C(=O)OC)[C@@H]2CN(C)C=C(C(N)=O)[C@@H]2C[C@@H]1O |  | IC50 [2]: 186 µM
